The source made the active and inactive calls. No cut-off for these calls is given here.
How the values were obtained:
[1] = tested on: MeWo; assay: Cytotoxicity against human MeWo cells assessed as cell viability at 10 uM after 48 hrs by MTT assay relative to vehicle-treated control; assay type: functional; details: read-out: Activity
In short: (§1)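 MeWo melanoma cells (DMEM, 10% FBS, 2 mM L-glutamine, penicillin/streptomycin 100 µg/mL) grown 48 h with or without compound. Washed twice in Locke's solution (HEPES pH 7.6), then MTT 250 µg/mL for 90 min. Screening at 10 µM fixed concentration against untreated control. Concentration–response: mean + S.D. of 8–16 replicates from 4 separate experiments.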

[2] = molecular target: T1, Tubulin (Homo sapiens) (UniProt P68371+Q9H4B7+P0DPH7+P68366+Q13509+Q71U36+P04350+Q3ZCM7+P07437+P68363+Q9BQE3+Q6PEY2+Q13885+Q9BVA1+Q9BUF5); assay: Inhibition of alpha-tubulin polymerization in human MeWo cells at 3 X IC50 after 16 hrs by immunofluorescence microscopic analysis; assay type: cell-based
In short: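 MeWo cells on glass coverslips, drug-treated at 3× IC50, 16 h per the legend (24 h in methods). Stained with anti-tubulin (1:1000, 20 min RT), Alexa 488 secondary and nuclear dye, imaged at 63× oil. Representative of three experiments.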

[3] = tested on: MeWo; assay: Cytotoxicity against human MeWo cells assessed as cell viability after 48 hrs by MTT assay; assay type: functional, cell-based; in short: as §1
[4] = Cytotoxicity against human SH-SY5Y cells assessed as cell viability after 48 hrs by MTT assay; assay type: functional, cell-based
In short: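 SH-SY5Y neuroblastoma cells in 50% DMEM/50% F-12 with 10% FBS, treated 48 h across a concentration range. Viability by MTT: cells washed twice in Locke's solution (pH 7.6), then 90 min with MTT 250 µg/mL. Mean + S.D. of 8–16 replicates from 4 separate experiments.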

[5] = molecular target: T1, Tubulin (Homo sapiens); assay: Inhibition of alpha-tubulin polymerization in human MeWo cells at 3 X IC50 after 16 hrs by Western blot analysis in presence of paclitaxel; assay type: cell-based
In short: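 MeWo cells in flasks, treated 16 h at 3× IC50 or left untreated. Trypsinised and lysed 10 min at RT in hypotonic buffer (20 mM Tris-HCl pH 6.8, 1 mM MgCl2, 2 mM EGTA, 0.5% NP-40, protease inhibitors) containing paclitaxel. Equal protein centrifuged 13000 rpm, 15 min. Pellet (polymerized) and supernatant (free) α-tubulin compared by SDS-PAGE/western blot, chemiluminescence. Three experiments; CA-4 positive control.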

[6] = tested on: MeWo; assay: Antitubulinic activity in human MeWo cells assessed as blockade in G2/M phase at 3 X IC50 after 16 hrs by propidium iodide staining-based FACS analysis; assay type: functional, cell-based
In short: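 MeWo cells (DMEM, 10% FBS, 2 mM L-glutamine, pen/strep) exposed 16 h to vehicle or compound. Washed once in PBS, then fixed in ice-cold 30:70 PBS/EtOH and held at −20 °C before DNA-content flow cytometry. Histograms shown are representative of three separate experiments.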

SMILES | viability at 10 µM [1] [%] | further results
COc1cc(/C=C/C(O)=C/C(=O)c2ccc(O)cc2)ccc1O | 89 | 
COc1ccc(/C=C/c2cc(-c3ccc(O)cc3)[nH]n2)cc1 | 81 | 
Oc1ccc(/C=C/c2cc(-c3ccc(O)cc3)[nH]n2)cc1 | 87 | 
COc1cc(/C=C/C(=O)CC(=O)/C=C/c2ccc(O)c(OC)c2)ccc1O [CURCUMIN] | 90 | inhibition [2]: Active; IC50 [3]: 35.5 µM; IC50 [4]: 11.4 µM; inhibition [5]: Active; Activity [6]: Active
COc1ccc(/C=C/C(O)=C/C(=O)c2ccccc2)cc1 | 90 | 
COc1cc(C(=O)/C=C(O)/C=C/c2ccc(O)cc2)ccc1O | 98 | 
COc1ccc(/C=C/C(O)=C/C(=O)c2ccc(O)c(OC)c2)cc1 | 84 | 
COc1cc(/C=C/c2cc(-c3ccc(O)cc3)[nH]n2)cc(OC)c1 | 38 | inhibition [2]: Active; IC50 [3]: 5.7 µM; IC50 [4]: 10.6 µM; inhibition [5]: Active; Activity [6]: Active
COc1cc(/C=C/c2cc(-c3ccccc3)[nH]n2)cc(OC)c1OC | 89 | 
COc1cc(/C=C/C(O)=C/C(=O)c2ccccc2)cc(OC)c1 | 92 | 
COc1cc(-c2cc(/C=C/c3cc(OC)c(OC)c(OC)c3)n[nH]2)ccc1O | 75 | 
COc1cc(/C=C/C(O)=C/C(=O)c2ccc(O)cc2)cc(OC)c1OC | 85 | 
COc1cc(/C=C/C(O)=C/C(=O)c2ccccc2)cc(OC)c1OC | 93 | 
COc1ccc(/C=C/c2cc(-c3ccccc3)[nH]n2)cc1 | 92 | 
COc1cc(/C=C/c2cc(-c3ccccc3)[nH]n2)ccc1O | 51 | 
COc1cc(/C=C/C(O)=C/C(=O)c2ccccc2)ccc1O | 90 | 

SMILES | viability at 10 µM [1] [%] | further results
COc1cc(C(=O)/C=C(O)/C=C/c2cc(OC)c(OC)c(OC)c2)ccc1O | 89 | 
COc1cc(/C=C/C(O)=C/C(=O)c2ccc(O)cc2)cc(OC)c1 | 90 | 
O=C(/C=C(O)/C=C/c1ccc(O)cc1)c1ccccc1 | 90 | 
COc1cc(/C=C/c2cc(-c3ccc(O)cc3)[nH]n2)cc(OC)c1OC | 85 | 
O=C(/C=C(O)/C=C/c1ccc(O)cc1)c1ccc(O)cc1 | 77 | 
COc1ccc(/C=C/c2cc(-c3ccc(O)c(OC)c3)[nH]n2)cc1 | 92 | 
COc1cc(/C=C/c2cc(-c3ccccc3)[nH]n2)cc(OC)c1 | 90 | 
COc1cc(-c2cc(/C=C/c3ccc(O)cc3)n[nH]2)ccc1O | 95 | 
COc1cc(/C=C/c2cc(-c3ccc(O)cc3)[nH]n2)ccc1O | 69 | 
COc1cc(/C=C/c2cc(-c3ccc(O)c(OC)c3)[nH]n2)ccc1O | 36 | inhibition [2]: Active; IC50 [3]: 3.7 µM; IC50 [4]: 4 µM; inhibition [5]: Active; Activity [6]: Active
COc1cc(/C=C/C(O)=C/C(=O)c2ccc(O)c(OC)c2)ccc1O | 97 | 
COc1cc(/C=C/c2cc(-c3ccc(O)c(OC)c3)[nH]n2)cc(OC)c1 | 43 | inhibition [2]: Active; IC50 [3]: 4.8 µM; IC50 [4]: 11.8 µM; inhibition [5]: Active; Activity [6]: Active
COc1cccc(/C=C/c2cc(-c3ccc(O)c(OC)c3)[nH]n2)c1 | 27 | inhibition [2]: Active; IC50 [3]: 3.6 µM; IC50 [4]: 10.6 µM; inhibition [5]: Active; Activity [6]: Active
Oc1ccc(/C=C/c2cc(-c3ccccc3)[nH]n2)cc1 | 98 | 
COc1cc(/C=C/C(O)=C/C(=O)c2ccc(O)c(OC)c2)cc(OC)c1 | 88 | 
COc1ccc(/C=C/C(O)=C/C(=O)c2ccc(O)cc2)cc1 | 93 | 

— ChEMBL document CHEMBL2413031, “Synthesis and tubulin-binding properties of non-symmetrical click C5-curcuminoids” (Bioorg Med Chem, 2013)
